Results: ChEMBL document CHEMBL3860061, “A Novel Parkinson's Disease Drug Candidate with Potent Anti-neuroinflammatory Effects through the Src Signaling Pathway” (J Med Chem, 2016)
The source made the active and inactive calls. The rule behind the calls is not given here.

Columns and labels:
[1] = molecular target: Proto-oncogene tyrosine-protein kinase Src (Mus musculus) (UniProt P05480); assay: Inhibition of Src signaling pathway in mouse BV2 cells assessed as suppression of LPS-induced NO release at […] preincubated for 1 hr followed by LPS addition measured after 24 hrs relative to control by Griess assay; assay type: cell-based; settings: BV-2
[2] = molecular target: Proto-oncogene tyrosine-protein kinase Src (Mus musculus, UniProt P05480); assay: Inhibition of Src in mouse BV2 cells assessed as suppression of LPS-induced NO release preincubated for 1 hr followed by LPS addition measured after 24 hrs by Griess assay; assay type: cell-based, BV-2
How it was run: (§1)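 BV-2 cells in DMEM/10% FBS, plated at 5×10^3 per well. After 24 h, treated at 100, 50, 10, 5, 1 and 0.1 µM; 1 h later LPS 300 ng/mL added. After another 24 h, nitrite in the medium measured by Griess assay.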

Mus musculus [3] = assay: Hepatotoxicity in ICR mouse at 1000 mg/kg administered through oral gavage for 14 consecutive days; assay type: toxicity, organism-based; settings: in vivo
How it was run: (§2)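 Mice dosed by oral gavage at 250, 500 and 1000 mg/kg for 14 consecutive days. General condition monitored throughout; liver and kidney clinical chemistry assessed.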

[4] = molecular target: Proto-oncogene tyrosine-protein kinase Src (Rattus norvegicus) (UniProt Q9WUD9); assay: Inhibition of Src in Sprague-Dawley rat primary mixed mesecephalic neuron/glial cells assessed as suppression of LPS-induced IL-1beta expression at 10 uM preincubated for 1 hr followed by LPS challenge measured after 5 hrs by ELISA
How it was run: (§3)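 Mixed mesencephalic neuron/glia cultures from E14 Sprague-Dawley rats, used at 7 days. Agent at 10 µM added 1 h before LPS 100 ng/mL; IL-1β and TNF-α in medium measured by ELISA after 5 h, n = 6.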

[5] = molecular target: Proto-oncogene tyrosine-protein kinase Src (Rattus norvegicus) (UniProt Q9WUD9); assay: Inhibition of Src in Sprague-Dawley rat primary mixed mesecephalic neuron/glial cells assessed as suppression of LPS-induced TNFalpha expression at 10 uM preincubated for 1 hr followed by LPS challenge measured after 5 hrs by ELISA; how it was run: as §3
[6] = molecular target: Proto-oncogene tyrosine-protein kinase Src (Rattus norvegicus) (UniProt Q9WUD9); assay: Inhibition of SRC in Sprague-Dawley rat primary mixed mesecephalic neuron/glial cells assessed as protection against LPS-induced dopaminergic neuro-toxicity by measuring TH expression at 10 uM preincubated for 1 hr followed by LPS challenge measured after 7 days by Western blot analysis
How it was run: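 Mixed mesencephalic neuron/glia cultures from E14 Sprague-Dawley rats, used at 7 days. Agent at 10 µM added 1 h before LPS 100 ng/mL; TH measured by Western blot after 7 days, n = 4.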

[7] = Drug uptake in ICR mouse plasma at 50 mg/kg, ig after 5 mins by LC/MS/MS analysis; assay type: ADME, organism-based; settings: in vivo, po
[8] = molecular target: Voltage-gated inwardly rectifying potassium channel KCNH2 (Homo sapiens, UniProt Q12809); assay: Inhibition of human ERG by whole cell voltage clamp assay
How it was run: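 Whole-cell voltage clamp. Internal solution: KCl 130 mM, MgCl2 1 mM, EGTA 5 mM, ATP-Mg 5 mM, HEPES 10 mM, pH 7.2. Bath: NaCl 137, CaCl2 1.8, KCl 4, MgCl2 1, glucose 5, HEPES 10 mM, pH 7.4. From a holding potential of −70 mV, 2-s steps to 50 mV in 10 mV increments every 15 s; tail current recorded on a 2-s step from +50 to −40 mV.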

[9] = Toxicity in ICR mouse assessed as mortality administered through oral gavage; assay type: organism-based; settings: in vivo
Mus musculus [10] = assay: Nephrotoxicity in ICR mouse at 1000 mg/kg administered through oral gavage for 14 consecutive days; assay type: toxicity, organism-based; settings: in vivo; how it was run: as §2
[11] = molecular target: Proto-oncogene tyrosine-protein kinase Src (Rattus norvegicus) (UniProt Q9WUD9); assay: Inhibition of Src in Sprague-Dawley rat primary mixed mesecephalic neuron/glial cells assessed as suppression of LPS-induced microglia activation by measuring Iba-1 expression at 10 uM preincubated for 1 hr followed by LPS challenge measured after 24 hrs
[12] = AUC (0 to infinity) in ICR mouse blood at 50 mg/kg, ig up to 8 hrs by LC/MS/MS analysis; assay type: ADME, organism-based; set-up: dose 50 mg/kg, route […], time infinity; settings: in vivo, po
How it was run: (§4)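 Male ICR mice (22–25 g), fasted 16 h, single intragastric dose of 50 mg/kg. Blood and brain sampled at 5, 15, 30 min and 1, 2, 4, 8 h after decapitation. Plasma spun 4000 rpm 5 min; brain homogenised in saline and spun. Extracts run by LC/MS/MS on C18 columns at 30 °C, isocratic 70% acetonitrile (1% TFA)/30% water, 0.2 mL/min. Mean ± SD, n = 6.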

[13] = Half life in ICR mouse blood at 50 mg/kg, ig up to 8 hrs by LC/MS/MS analysis; assay type: ADME, organism-based; settings: po; how it was run: as §4
[14] = Cmax in ICR mouse blood at 50 mg/kg, ig up to 8 hrs by LC/MS/MS analysis; assay type: ADME, organism-based; set-up: dose 50 mg/kg, route […]; settings: po; how it was run: as §4
[15] = AUC (0 to infinity) in ICR mouse brain at 50 mg/kg, ig up to 8 hrs by LC/MS/MS analysis; assay type: ADME, organism-based; set-up: dose 50 mg/kg, route […], time infinity; settings: in vivo, po, BLD = below limit of detection; how it was run: as §4
[16] = Cmax in ICR mouse brain at 50 mg/kg, ig up to 8 hrs by LC/MS/MS analysis; assay type: ADME, organism-based; set-up: dose 50 mg/kg, route […]; settings: in vivo, po, BLD = below limit of detection; how it was run: as §4
[17] = molecular target: Proto-oncogene tyrosine-protein kinase Src (Mus musculus) (UniProt P05480); assay: Inhibition of Src signaling pathway in mouse BV2 cells assessed as suppression of LPS-induced NO release at 0.1 to 100 uM preincubated for 1 hr followed by LPS addition measured after 24 hrs relative to control by Griess assay; assay type: cell-based; settings: BV-2; how it was run: as §1

Sequence of Proto-oncogene tyrosine-protein kinase Src (P05480 2-535 limits assumed): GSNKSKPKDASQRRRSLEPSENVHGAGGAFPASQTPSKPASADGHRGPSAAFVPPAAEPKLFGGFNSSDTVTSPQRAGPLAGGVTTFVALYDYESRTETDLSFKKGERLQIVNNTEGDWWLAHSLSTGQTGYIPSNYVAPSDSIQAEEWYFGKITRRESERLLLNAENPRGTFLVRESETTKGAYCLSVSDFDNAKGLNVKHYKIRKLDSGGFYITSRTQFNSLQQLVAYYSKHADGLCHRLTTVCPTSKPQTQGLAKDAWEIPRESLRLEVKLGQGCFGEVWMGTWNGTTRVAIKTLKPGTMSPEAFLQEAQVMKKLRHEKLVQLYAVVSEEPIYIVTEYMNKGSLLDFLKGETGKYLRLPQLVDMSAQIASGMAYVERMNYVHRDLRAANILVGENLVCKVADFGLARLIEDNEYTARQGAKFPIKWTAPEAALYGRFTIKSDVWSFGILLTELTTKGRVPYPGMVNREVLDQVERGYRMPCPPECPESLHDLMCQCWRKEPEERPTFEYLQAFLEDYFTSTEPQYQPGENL
Sequence of Proto-oncogene tyrosine-protein kinase Src (Mus musculus) (P05480 2-535 limits assumed): as above
Sequence of Proto-oncogene tyrosine-protein kinase Src (Rattus norvegicus) (Q9WUD9 2-536 limits assumed): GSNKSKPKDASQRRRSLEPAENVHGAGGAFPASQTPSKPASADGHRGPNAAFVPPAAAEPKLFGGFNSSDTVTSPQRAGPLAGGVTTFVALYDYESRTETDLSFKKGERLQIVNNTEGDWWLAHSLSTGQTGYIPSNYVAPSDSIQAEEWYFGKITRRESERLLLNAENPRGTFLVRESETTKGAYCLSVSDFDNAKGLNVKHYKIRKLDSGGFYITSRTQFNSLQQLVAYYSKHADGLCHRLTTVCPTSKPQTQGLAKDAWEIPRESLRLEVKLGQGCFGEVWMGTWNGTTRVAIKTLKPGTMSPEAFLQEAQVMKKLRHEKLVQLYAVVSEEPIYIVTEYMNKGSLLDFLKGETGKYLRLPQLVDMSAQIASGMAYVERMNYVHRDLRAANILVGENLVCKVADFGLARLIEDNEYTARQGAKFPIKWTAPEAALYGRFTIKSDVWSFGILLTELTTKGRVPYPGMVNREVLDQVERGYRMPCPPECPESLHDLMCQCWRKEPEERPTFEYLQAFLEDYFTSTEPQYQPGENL
Sequence of Voltage-gated inwardly rectifying potassium channel KCNH2 (Q12809 whole entry): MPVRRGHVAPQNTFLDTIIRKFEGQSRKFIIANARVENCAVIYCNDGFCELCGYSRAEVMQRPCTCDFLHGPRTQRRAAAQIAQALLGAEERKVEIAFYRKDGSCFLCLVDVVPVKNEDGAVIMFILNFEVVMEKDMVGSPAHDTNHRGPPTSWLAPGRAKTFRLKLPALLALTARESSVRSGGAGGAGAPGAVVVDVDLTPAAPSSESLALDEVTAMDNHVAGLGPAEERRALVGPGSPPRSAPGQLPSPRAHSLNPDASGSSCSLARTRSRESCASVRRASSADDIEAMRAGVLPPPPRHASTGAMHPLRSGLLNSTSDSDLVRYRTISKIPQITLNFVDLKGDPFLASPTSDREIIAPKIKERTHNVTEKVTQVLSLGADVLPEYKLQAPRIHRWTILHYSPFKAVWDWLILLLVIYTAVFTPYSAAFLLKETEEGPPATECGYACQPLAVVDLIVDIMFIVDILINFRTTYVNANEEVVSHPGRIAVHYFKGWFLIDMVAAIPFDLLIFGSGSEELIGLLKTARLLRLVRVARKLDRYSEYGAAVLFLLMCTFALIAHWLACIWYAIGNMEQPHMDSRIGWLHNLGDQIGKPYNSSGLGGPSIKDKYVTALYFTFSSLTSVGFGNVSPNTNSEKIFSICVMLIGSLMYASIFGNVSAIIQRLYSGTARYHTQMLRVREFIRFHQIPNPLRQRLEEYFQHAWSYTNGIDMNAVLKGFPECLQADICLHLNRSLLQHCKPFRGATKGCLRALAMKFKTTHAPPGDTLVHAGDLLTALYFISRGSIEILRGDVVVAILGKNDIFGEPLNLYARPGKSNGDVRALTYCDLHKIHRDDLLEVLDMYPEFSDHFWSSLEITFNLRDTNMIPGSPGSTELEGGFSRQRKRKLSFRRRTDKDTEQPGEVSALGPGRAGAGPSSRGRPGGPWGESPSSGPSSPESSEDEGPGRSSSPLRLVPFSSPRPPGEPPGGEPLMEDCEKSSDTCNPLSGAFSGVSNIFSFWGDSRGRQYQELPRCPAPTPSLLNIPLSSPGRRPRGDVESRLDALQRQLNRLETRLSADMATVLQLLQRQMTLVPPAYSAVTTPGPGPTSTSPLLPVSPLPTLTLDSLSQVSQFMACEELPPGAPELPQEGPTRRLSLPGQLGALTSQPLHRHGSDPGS

| SMILES | IC50 [2] [µM] | also measured |
| --- | --- | --- |
| O=C(CCCN1CCN(c2cccc(Cl)c2)CC1)c1c(O)cc(O)cc1O | – | inhibition [1]: < 50% |
| CC(C)NC(=O)c1c(O)cc(O)cc1O | 92.6 | – |
| COc1ccc(C(=O)CC(C)C)c(OCC(O)CNC(C)(C)C)c1 (stereo not given) | 138 | – |
| CC(C)CC(=O)c1c(O)cc(O)cc1OCC(O)CNC(C)(C)C (stereo not given) | 21.7 | – |
| COc1cc(O)c(C(=O)CC(C)C)c(OC)c1 | 51.5 | – |
| COc1cc(O)cc(O)c1C(=O)CC(C)C | 5.8 | Activity (Mus musculus [3]): Toxic; inhibition [4]: Active; inhibition [5]: Active; inhibition [6]: Active; Drug uptake [7]: Active; inhibition (INH) [8]: Active; LD50 [9]: 2000 mg/kg; Activity (Mus musculus [10]): Toxic; inhibition [11]: Active |
| COc1cc(OC)c(C(=O)CC(C)C)c(OCC(O)CNC(C)(C)C)c1 (stereo not given) | 75 | – |
| COc1cc(OC)c(C(=O)CN2CCN(C)CC2)c(OC)c1 | 95.3 | – |
| O=C(CCCN1CCCCC1)c1c(O)cc(O)cc1O | 182 | – |
| COc1ccc(C(=O)CC(C)C)c(O)c1 | 113 | – |
| COc1cc(/C=C/C(=O)CC(=O)/C=C/c2ccc(O)c(OC)c2)ccc1O [CURCUMIN] | 2.2 | – |
| COc1cc(OC)c(CN[C@@H](C)C(=O)O)c(OC)c1 | 39.1 | – |
| CC(C)CC(=O)c1c(O)cc(O)cc1OCc1c(-c2ccccc2)no[n+]1[O-] | 8.5 | inhibition [4]: Active; inhibition [5]: Active; inhibition [6]: Active; Drug uptake [7]: Active; inhibition [11]: Active |
| CC(C)CC(=O)c1c(O)cc(O)cc1OC[C@H](O)CNC(C)(C)C | 37.3 | – |
| CC(=O)c1c(O)cc(O)cc1O [2,4,6-TRIHYDROXYACETOPHENONE] | 195 | – |
| CC(C)CC(=O)c1c(O)cc(O)cc1OC[C@@H](O)CNC(C)C | – | inhibition [1]: < 50% |
| COc1cc(OC)c(C(=O)CC(C)C)c(OC[C@H](O)CNC(C)C)c1 | 41.3 | – |
| CC(C)CC(=O)c1c(O)cc(O)cc1OC[C@@H](O)CNC(C)(C)C | 24.1 | – |
| COc1cc(OC)c(CNC(C)C)c(OC)c1 | – | inhibition [1]: < 50% |
| CC(C)CC(=O)c1ccc(O)cc1 | 90.7 | – |
| CC(C)CC(=O)c1c(O)cc(O)cc1OCC(O)CNC(C)C (stereo not given) | 74 | – |
| COc1cc(OC)c(CN[C@@H](CCC(=O)O)C(=O)O)c(OC)c1 | 8.4 | inhibition [4]: Active; inhibition [5]: Active; inhibition [6]: Active; AUC [12]: 3195.1 µg·L·h; half-life [13]: 1.1 h; Cmax [14]: 1640 ng/mL; AUC [15]: Bld; Cmax [16]: Bld; Drug uptake [7]: Active; inhibition [17]: Active; inhibition [11]: Active |

| SMILES | IC50 [2] [µM] | also measured |
| --- | --- | --- |
| COc1ccc(C(=O)CC(C)C)c(OC[C@@H](O)CNC(C)C)c1 | 25.6 | – |
| CN(CCCC(=O)c1c(O)cc(O)cc1O)C1CCCCC1 | 54.8 | – |
| COc1cc(OC)c(C(=O)CC(C)C)c(OC[C@@H](O)CNC(C)C)c1 | 138 | – |
| COc1cc(OC)c(C(=O)CN2CCCCC2)c(OC)c1 | 24.9 | – |
| COc1ccc(C(=O)CC(C)C)c(OC[C@H](O)CNC(C)C)c1 | 40.9 | – |
| COc1cc(OC)c(C(=O)CN2CCOCC2)c(OC)c1 | 32.4 | – |
| COc1ccc(C(=O)CC(C)C)c(OC[C@@H](O)CNC(C)(C)C)c1 | 53.8 | – |
| COc1cc(OC)c(CNCC(=O)O)c(OC)c1 | – | inhibition [1]: < 50% |
| COc1cc(OC)c(C(=O)CC(C)C)c(OCC(O)CNC(C)C)c1 (stereo not given) | 84.8 | – |
| COc1cc(OC)c(C(=O)CC(C)C)c(OC)c1 | 11.1 | – |
| COc1ccc(C(=O)CC(C)C)c(OC[C@H](O)CNC(C)(C)C)c1 | 28.2 | – |
| CC(C)CC(=O)c1c(O)cc(O)cc1O | 50.6 to 50.7 | – |
| COc1cc(OC)c(CN[C@@H](Cc2cnc[nH]2)C(=O)O)c(OC)c1 | – | inhibition [1]: < 50% |
| COc1cc(OC)c(CN[C@@H](Cc2ccccc2)C(=O)O)c(OC)c1 | – | inhibition [1]: < 50% |
| COc1cc(OC)c(C(=O)CC(C)C)c(OC[C@H](O)CNC(C)(C)C)c1 | – | inhibition [1]: < 50% |
| CCCCNC(=O)c1c(O)cc(O)cc1O | 37.1 | – |
| CC(C)CC(=O)c1c(O)cc(O)cc1OC[C@H](O)CNC(C)C | – | inhibition [1]: < 50% |
| COc1ccc(C(=O)CC(C)C)c(OCC(O)CNC(C)C)c1 (stereo not given) | – | inhibition [1]: < 50% |
| CCN1CCN(CC(=O)c2c(OC)cc(OC)cc2OC)CC1 | 22.7 | – |
| COc1cc(OC)c(C(=O)CC(C)C)c(OC[C@@H](O)CNC(C)(C)C)c1 | 11.2 | – |
| CCCCC(=O)c1c(O)cc(O)cc1O | 11.2 | – |
| COc1cc(OC)c(CN[C@@H](CC(=O)O)C(=O)O)c(OC)c1 | 14.4 | inhibition [17]: Active |
